# Source: PubChem BioAssay
# Compounds with a hit are over-represented: about 1.8% of the library has one in this group of screens.
# Cneo AK release = Cryptococcus neoformans lysis via adenylate kinase release; C. neoformans lysis, adenylate kinase release luminescence, 4 h; normalised: neutral wells 0, clomiphene wells 100; AID 651654; hit rate 0.2% among 360,000; lysis activity, % at 15 µM;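 active = mean lysis activity across replicates of at least 80%, whatever share of replicates individually reach that level; inactive = mean lysis activity below 80%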
#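 Material – log-phase Cryptococcus neoformans yeast cells · Input – 5 × 10^6 yeast cells/mL · Medium – fresh YPD growth medium · Doses – single compound concentration per well · Timing – static 4 h at 37 °C with compound, 1 h detection · Detection – adenylate kinase release luminescence · Read-out – signal increase indicating cell lysis · Control set – Clomiphene as positive lysis control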
# Efflux pump inh = antifungal efflux pump inhibition, Nile Red retention; inhibition, % at 10 µM; hit rate 0.44% among 330,000; S. cerevisiae Candida pump triplex;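 active = plate passing quality check with inhibition over a set limit, or well fluorescence over plate mean plus 4 SD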;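 also: Nile Red retained in pooled yeast measured as flow cytometry median fluorescence; 0% = buffer negative control and 100% = Enniatin B positive control; higher means more Nile Red kept so more efflux inhibition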
# C2C12 statin = protects C2C12 myotubes from simvastatin toxicity | hit rate 0.78% among 330,000 | rescue of ATP level, % at 7.49 µM | AID 602340 | ATP luminescence, 48 h; scaled: DMSO 0, geranylgeraniol control 100;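 active = mean ATP rescue above about 67%, or every replicate alone reaching that limit, limit read from the data, passing the limit was not always enough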;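 also: myotubes were challenged with 10 µM simvastatin during compound exposure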
# SUMO Mot1 rescue = blocks SUMOylation pathway, rescuing yeast Mot1-301 growth; S. cerevisiae Mot1-301 growth rescue, ATP luminescence, 38.5C; percent above DMSO median, 100 means doubled; growth rescue, % at 18.8 µM; hit rate 1% among 320,000; AID 2716;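 active = every valid replicate shows activation above 250% relative to neutral control wells; inactive = the rest, any valid replicate at or below 250%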;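 also: OY570 slx delta 5 strain wells were the positive control but not used for scaling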
# Active calls of the source: *; · = no result given.
SMILES,Cneo AK release,Efflux pump inh,C2C12 statin,SUMO Mot1 rescue
CC(=O)c1ccc(NC(=S)N2CCCCCC2)cc1,0.6,0.1,·,160.9
O=C1CC2(CCN(C(=O)COc3ccccc3F)CC2)Oc2ccccc21,9.6,-0.2,9.3,602.0*
C[C@@H]1CN([C@@H](C)CO)C(=O)c2cc(NS(=O)(=O)c3ccc(F)cc3)ccc2O[C@H]1CN(C)Cc1ccc(-c2ccccc2)cc1,19.2,·,70.6*,·
C[C@H](CO)N1C[C@H](C)[C@H](CN(C)Cc2ccc(C(=O)O)cc2)OCCCC[C@H](C)Oc2ccc(NC(=O)C3CCCCC3)cc2C1=O,1.6,·,·,·
CCN(CC)CCN(C(=O)C1=COCCO1)c1nc2c(OC)ccc(OC)c2s1,3.1,-0.1,·,2.2
O=S(=O)(c1ccccc1)c1ccccc1/C=N\O,0.8,-0.1,-0.4,924.3
Cc1cccc(NS(=O)(=O)c2ccc(C3CCCCC3)cc2)c1,4.0,0.3,·,791.7*
Cc1nn(C)c(C)c1C1C(C#N)=C(N)OC2=C1C(=O)CCC2 (stereo not given),·,-0.2,·,311.2*
CC(C)C[C@@H](CO)N(Cc1ccccc1)S(=O)(=O)N(Cc1ccccc1)[C@H](CO)CC(C)C,-0.4,0.2,126.3*,-16.4
CCCn1c(NC(=O)c2ccco2)nc2ccccc21,5.8,0.0,102.3*,-5.9
COc1cc(C=NNC(=O)c2ccc(NS(=O)(=O)c3cccs3)cc2)cc(Br)c1O,0.9,-0.4,-20.0,110.3
CCOC(=O)c1cnc(-c2ccccc2)nc1Oc1cccc(Cl)c1,-0.4,-0.2,·,-19.0
NC(=S)N/N=C/c1ccc(-c2cccc([N+](=O)[O-])c2)o1,·,0.1,·,221.6
Cc1ccc(S(=O)(=O)N2CCN(C(=O)c3cc4c(s3)CCCC4)CC2)c(C)c1,2.3,-0.2,5.5,7.0
CCC(C)[C@H](NC(=O)Nc1ccc(C(C)=O)cc1)C(=O)OC (stereo not given in full),-0.8,-0.1,92.6*,-5.9
CN(C)Cc1c(C(=O)N/N=C/c2ccc(OCc3ccc(F)cc3)cc2)nnn1-c1nonc1N,-4.3,0.1,5.6,-12.9
O=C1N(Cc2ccccc2F)c2ccccc2C12OCCCO2,-0.6,0.1,120.1*,-13.4
CCN(CC)C(=O)CSc1nnc([C@H](CCSC)NC(=O)OC(C)(C)C)o1,-1.4,0.1,143.2*,-5.0
COc1cc2c(cc1OC)C(COc1ccccc1OC)N(C(C)=O)CC2 (stereo not given),2.1,0.1,29.5,186.9
O=C(c1ccccc1F)N1CCN(C2CCC(c3ccccc3)CC2)CC1 (stereo not given),-5.8,0.2,-0.7,281.7*
CC1CC(C)CN(CCCNC(=O)c2ccc3c(c2)NC(=O)C(N2CCCCC2)S3)C1 (stereo not given),·,-0.1,106.6*,-21.6
COc1ccc(C(=O)OCC(=O)N2CCN(C(=O)c3ccco3)CC2)cc1OC,0.9,0.0,88.2*,4.8
CC(=O)c1ccc(S(=O)(=O)N2CCN(S(=O)(=O)c3ccccc3C(F)(F)F)CC2)cc1,-1.0,0.2,-17.1,20.2
CCOc1ccccc1CNC(=O)C1CCC(=O)N1C(C)C (stereo not given),-3.5,0.1,-0.5,-17.5
CCCCCCSc1cc(-c2nc3cnccn3c2NCc2ccccc2)ccc1OC,14.7,0.8*,12.8,-4.2
SMILES,Cneo AK release,Efflux pump inh,C2C12 statin,SUMO Mot1 rescue
CCOC(=O)C1CCN(CC(O)COCc2cccs2)CC1 (stereo not given),2.2,0.0,3.4,0.4
CCN1C(=O)/C(=C\c2cccc(OC(=O)c3ccco3)c2)SC1=S,-0.3,0.0,-7.4,321.2*
COCCCN1C(=O)c2ccc(C(=O)O)cc2C1=O,-0.1,-0.2,100.0*,·
CCOC(=O)c1cc(=O)n(Cc2ccccc2C)c2ccccc12,-1.7,-0.3,103.0*,5.5
CN(C)CC(=O)N[C@H]1CC[C@@H](CCNC(=O)C2CCCC2)O[C@H]1CO,-0.5,·,7.6,·
CCCC(=O)n1nc(-c2cccnc2)nc1NCc1ccccc1,-4.0,·,·,·
C[C@@H]1CN([C@@H](C)CO)C(=O)c2cc(NC(=O)Nc3ccccc3)ccc2O[C@H]1CN(C)C(=O)Nc1cccc2ccccc12,-0.2,0.0,-4.9,-18.6
O=C(NC1=NCCCCC1)c1cccc2ccccc12,-3.1,0.2,0.7,-5.3
CCOC(=O)C1=C(C)N(C2CCCCC2)C(=O)C1,0.4,-0.1,·,-9.8
c1cc(-c2noc(CC3CCCCC3)n2)ccn1,0.0,0.0,147.0*,32.3
N#CCCn1nc(Cc2cccc3ccccc23)c(C#N)c1N,1.0,0.0,0.1,331.2*
COc1ccc(NC(=O)Cn2ccc(C(F)(F)F)n2)cc1S(=O)(=O)N1CCOCC1,-1.3,0.1,100.8*,4.8
CCOC(=O)c1sc(Nc2nc3c(OC)cccc3s2)nc1C,-1.1,0.1,106.2*,1.6
COc1ccc(NC(=O)CN2CCN(C(C)=O)CC2)cc1S(=O)(=O)N1CCOCC1,4.2,0.2,-11.3,-1.5
O=C(c1ccc(OC2CCN(Cc3ccccn3)CC2)cc1)N1CCC[C@H]1CO,-0.3,0.1,·,9.5
CCOC1(OCC)C(c2ccc(N)cc2)C(C#N)(C#N)C1(OCC)OCC (stereo not given),-2.1,0.1,4.4,3.5
CC1(C)CC(=O)c2c(oc3ccc(NS(=O)(=O)c4cccc5cccnc45)cc23)C1,·,-0.1,·,-11.8
CN1C(=CC=C2C=C(I)C(=O)C(I)=C2)C(C)(C)c2ccccc21,3.4,·,-59.0,·
C[C@@H]1CCCCO[C@H](CN(C)C(=O)NC2CCCCC2)[C@H](C)CN([C@@H](C)CO)C(=O)c2cc(NS(=O)(=O)c3cccs3)ccc2O1,50.7,·,91.5*,·
COc1cccc(-c2cn(CC[C@@H]3CC[C@@H](NC(C)=O)[C@H](CO)O3)nn2)c1,113.5*,·,-3.3,·
Cc1cc(C)c2cc(CN(Cc3ccco3)C(=O)NCc3ccccc3)c(=O)[nH]c2c1,-1.4,-0.1,110.2*,8.6
C[C@@H]1CN([C@H](C)CO)C(=O)c2cccc(NC(=O)c3nc4ccccc4s3)c2O[C@@H]1CN(C)S(=O)(=O)c1ccc(Cl)cc1,-0.7,·,32.1,·
COc1ccc(NC(=O)Nc2ccc3c(c2)C(=O)N([C@H](C)CO)C[C@H](C)[C@H](CN(C)C(=O)Cc2ccccc2)OCCCC[C@H](C)O3)cc1,101.1*,·,·,·
